Source: ChEMBL document CHEMBL1129630, “Synthesis and structure-activity relationships of retinoid X receptor selective diaryl sulfide analogs of retinoic acid” (J Med Chem, 1996)

Legend:
Mus musculus = species on record: Mus musculus; experiment: Inhibition of Chondrogenesis in day 11 embryonic limb bud cells; settings: 264 h
[1] = target: T1, Retinoic acid receptor alpha (Mus musculus, UniProt P11416); experiment: Dissociation constant for binding to Retinoic acid receptor alpha;NA=not active
T1 sequence (P11416 whole entry): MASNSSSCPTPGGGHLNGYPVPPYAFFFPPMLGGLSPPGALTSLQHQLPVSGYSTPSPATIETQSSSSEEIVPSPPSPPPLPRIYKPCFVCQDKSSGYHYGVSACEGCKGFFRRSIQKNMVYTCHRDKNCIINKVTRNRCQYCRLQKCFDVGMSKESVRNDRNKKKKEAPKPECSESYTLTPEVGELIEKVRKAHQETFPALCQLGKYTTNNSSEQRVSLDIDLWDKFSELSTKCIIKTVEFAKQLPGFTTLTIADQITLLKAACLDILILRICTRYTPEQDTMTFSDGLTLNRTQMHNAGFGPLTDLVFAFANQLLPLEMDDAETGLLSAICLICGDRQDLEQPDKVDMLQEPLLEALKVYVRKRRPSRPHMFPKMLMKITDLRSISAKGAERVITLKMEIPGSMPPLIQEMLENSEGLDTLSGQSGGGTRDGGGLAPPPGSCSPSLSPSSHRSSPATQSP
Outline: (§1)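 Competitive binding assays against each receptor subtype, with Kd values taken from competition.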

[2] = target: T2, Retinoic acid receptor beta (Mus musculus, UniProt P22605); experiment: Dissociation constant for binding to Retinoic acid receptor beta;NA=not active; outline: as §1
T2 sequence (P22605 whole entry): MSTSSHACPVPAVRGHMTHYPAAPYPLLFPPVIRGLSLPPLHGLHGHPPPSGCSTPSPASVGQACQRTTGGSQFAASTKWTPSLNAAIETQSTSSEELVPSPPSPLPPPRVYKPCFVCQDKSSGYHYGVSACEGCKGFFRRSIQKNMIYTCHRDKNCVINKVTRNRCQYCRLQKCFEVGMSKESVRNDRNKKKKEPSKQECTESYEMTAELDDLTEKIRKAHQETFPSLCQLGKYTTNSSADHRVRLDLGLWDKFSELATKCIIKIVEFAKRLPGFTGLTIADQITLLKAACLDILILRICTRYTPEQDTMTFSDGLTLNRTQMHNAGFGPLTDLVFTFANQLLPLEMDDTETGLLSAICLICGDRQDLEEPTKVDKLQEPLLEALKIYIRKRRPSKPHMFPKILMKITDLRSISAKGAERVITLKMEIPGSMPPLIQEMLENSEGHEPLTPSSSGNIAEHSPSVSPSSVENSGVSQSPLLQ

[3] = target: T3, Retinoic acid receptor beta (Homo sapiens, UniProt P10826); experiment: Transcriptional activation of Retinoic acid receptor RAR beta;NA=not active; parameters: species or system Cercopithecidae
T3 sequence (P10826 whole entry): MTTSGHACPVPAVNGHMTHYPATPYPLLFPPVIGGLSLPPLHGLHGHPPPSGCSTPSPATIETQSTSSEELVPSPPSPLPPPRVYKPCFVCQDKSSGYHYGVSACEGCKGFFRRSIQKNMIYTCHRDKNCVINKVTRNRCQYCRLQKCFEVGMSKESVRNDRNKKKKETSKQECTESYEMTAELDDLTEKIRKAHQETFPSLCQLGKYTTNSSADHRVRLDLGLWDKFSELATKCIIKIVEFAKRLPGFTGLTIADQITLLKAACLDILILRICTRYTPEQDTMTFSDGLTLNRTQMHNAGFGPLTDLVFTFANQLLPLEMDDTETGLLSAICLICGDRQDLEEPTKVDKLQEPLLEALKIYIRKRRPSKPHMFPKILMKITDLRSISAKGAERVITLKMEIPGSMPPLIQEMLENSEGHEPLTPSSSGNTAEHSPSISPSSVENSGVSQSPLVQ
Outline: (§2)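 CV-1 cells transiently cotransfected with the receptor construct and a reporter gene, with induced transcription measured. Activity is normalized to all-trans RA. EC50 is the concentration giving 50% of maximal observed response, from a single experiment in triplicate.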

HL-60 = experiment: Induction of transglutaminase (TGase) activity in HL-60 cells; settings: Homo sapiens
[4] = target: T4, Retinoic acid receptor gamma (Mus musculus, UniProt P18911); experiment: Dissociation constant for binding to Retinoic acid receptor gamma;NA=not active; outline: as §1
T4 sequence (P18911 whole entry): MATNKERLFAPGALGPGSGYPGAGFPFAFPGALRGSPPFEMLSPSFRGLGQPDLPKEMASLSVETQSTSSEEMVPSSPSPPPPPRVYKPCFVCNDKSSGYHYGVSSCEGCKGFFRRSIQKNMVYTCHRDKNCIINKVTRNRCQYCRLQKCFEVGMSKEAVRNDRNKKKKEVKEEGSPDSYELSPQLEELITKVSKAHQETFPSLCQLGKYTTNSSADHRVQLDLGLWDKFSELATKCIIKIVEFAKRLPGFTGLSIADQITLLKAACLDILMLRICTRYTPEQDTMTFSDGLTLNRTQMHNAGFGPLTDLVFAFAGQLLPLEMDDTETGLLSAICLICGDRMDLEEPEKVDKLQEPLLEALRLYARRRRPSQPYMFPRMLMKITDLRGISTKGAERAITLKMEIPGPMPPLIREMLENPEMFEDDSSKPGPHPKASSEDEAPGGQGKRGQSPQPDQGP

[5] = target: T5, Retinoic acid receptor gamma (Homo sapiens, UniProt P13631); experiment: Transcriptional activation of Retinoic acid receptor RAR gamma; parameters: species or system Cercopithecidae; outline: as §2
T5 sequence (P13631 whole entry): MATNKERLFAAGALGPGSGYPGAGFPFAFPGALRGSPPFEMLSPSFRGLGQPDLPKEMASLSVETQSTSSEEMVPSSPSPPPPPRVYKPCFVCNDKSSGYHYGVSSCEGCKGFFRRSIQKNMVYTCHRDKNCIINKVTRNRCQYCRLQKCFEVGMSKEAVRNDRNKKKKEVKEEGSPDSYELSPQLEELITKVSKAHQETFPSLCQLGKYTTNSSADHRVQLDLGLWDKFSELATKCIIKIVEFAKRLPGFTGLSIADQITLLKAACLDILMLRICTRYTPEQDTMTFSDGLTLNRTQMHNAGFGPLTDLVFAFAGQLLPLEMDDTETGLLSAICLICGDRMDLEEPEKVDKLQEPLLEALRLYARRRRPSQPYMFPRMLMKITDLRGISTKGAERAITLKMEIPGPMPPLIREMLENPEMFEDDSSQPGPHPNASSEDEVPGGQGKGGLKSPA

SMILES	EC50 [3]	EC50 (HL-60) [nM]	EC50 [5]	IC50 (Mus musculus) [nM]	also measured
Cc1cc2c(cc1Sc1ccc(C(=O)O)cn1)C(C)(C)CCC2(C)C	Not Active	100		1000	Kd [1]: Not Active; Kd [2]: Not Active; Kd [4]: Not Active
Cc1cc2c(cc1Sc1ncc(C(=O)O)s1)C(C)(C)CCC2(C)C	Not Active				
CC1(C)CCC(C)(C)c2cc(Sc3ccc(C(=O)O)cc3)ccc21			340 nM		

The next lines start with results.

EC50 [3]	EC50 (HL-60) [nM]	EC50 [5]	SMILES	IC50 (Mus musculus) [nM]	also measured
Not Active			Cc1cc2c(cc1S(=O)(=O)c1ccc(C(=O)O)cc1)C(C)(C)CCC2(C)C		
Not Active	200	Not Active	Cc1cc2c(cc1Sc1ccc(C(=O)O)cc1)C(C)(C)CCC2(C)C	910	
Not Active			Cc1cc2c(cc1[S+]([O-])c1ccc(C(=O)O)cc1)C(C)(C)CCC2(C)C (centres undefined)		
